Measurements reported in ChEMBL document CHEMBL2146475, “A novel bitriazolyl acyclonucleoside endowed with dual antiproliferative and immunomodulatory activity” (J Med Chem, 2012).
The source made the active and inactive calls. The calls are words filed in the database; no cut-off is given here.

Tests used:
[1] = system: MIA PaCa-2; assay: Cytotoxicity against multidrug-resistant human MIAPaCa2 cells assessed as cell viability at 50 uM after 48 hrs by MTT assay; type: functional, cell-based
How it was run: (§1)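 Cells left untreated or incubated at 50 μM for 48 h, with gemcitabine 50 μM as reference. Viability read by MTT.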

[2] = system: MIA PaCa-2; assay: Cytotoxicity against multidrug-resistant human MIAPaCa2 cells assessed as cell viability after 48 hrs by MTT assay; type: functional, cell-based
How it was run: (§2)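 Cells left untreated or incubated with compound over 50 nM to 200 μM for 48 h. Viability read by MTT. Values are mean SE of three independent experiments, and IC50 is taken from the dose-response curves.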

[3] = system: MCF7; assay: Cytotoxicity against human MCF7 cells assessed as cell viability after 48 hrs by MTT assay; type: functional, cell-based; how it was run: as §2
[4] = system: MIA PaCa-2; assay: Cell cycle arrest in multidrug-resistant human MIAPaCa2 cells assessed as accumulation at sub-G0/G1 phase after 48 hrs by propidium iodide staining based FACS flow cytometry (reference value: 1.17%); type: functional
[5] = system: MIA PaCa-2; assay: Induction of apoptosis in multidrug-resistant human MIAPaCa2 cells assessed as necrotic cells after 48 hrs using AnnexinV-FITC conjugated 7- AAD staining by flow cytometry (reference value: 0.17%); type: functional
[6] = system: MIA PaCa-2; assay: Induction of apoptosis in multidrug-resistant human MIAPaCa2 cells assessed as late apoptotic cells after 48 hrs using AnnexinV-FITC conjugated 7- AAD staining by flow cytometry (reference value: 0.21%); type: functional
[7] = system: MIA PaCa-2; assay: Induction of apoptosis in multidrug-resistant human MIAPaCa2 cells assessed as early apoptotic cells after 48 hrs using AnnexinV-FITC conjugated 7- AAD staining by flow cytometry (reference value: 2.54%); type: functional
[8] = system: MIA PaCa-2; assay: Induction of apoptosis in multidrug-resistant human MIAPaCa2 cells assessed as increase in caspase-3/7 activity after 48 hrs by caspase-Glo 3/7 assay; type: functional, cell-based
How it was run: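 MiaPaCa-2 cells treated 48 h, with untreated and gemcitabine references. Caspase-3/7 activity measured. Run in triplicate.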

[9] = biological target: T1, Toll-like receptor 7 (Mus musculus) (UniProt P58681); assay: Activation of TLR7 in C57BL/6 mouse bone marrow dendritic cells assessed as increase of IL6 production after 24 hrs by ELISA; type: cell-based
T1 sequence (whole entry): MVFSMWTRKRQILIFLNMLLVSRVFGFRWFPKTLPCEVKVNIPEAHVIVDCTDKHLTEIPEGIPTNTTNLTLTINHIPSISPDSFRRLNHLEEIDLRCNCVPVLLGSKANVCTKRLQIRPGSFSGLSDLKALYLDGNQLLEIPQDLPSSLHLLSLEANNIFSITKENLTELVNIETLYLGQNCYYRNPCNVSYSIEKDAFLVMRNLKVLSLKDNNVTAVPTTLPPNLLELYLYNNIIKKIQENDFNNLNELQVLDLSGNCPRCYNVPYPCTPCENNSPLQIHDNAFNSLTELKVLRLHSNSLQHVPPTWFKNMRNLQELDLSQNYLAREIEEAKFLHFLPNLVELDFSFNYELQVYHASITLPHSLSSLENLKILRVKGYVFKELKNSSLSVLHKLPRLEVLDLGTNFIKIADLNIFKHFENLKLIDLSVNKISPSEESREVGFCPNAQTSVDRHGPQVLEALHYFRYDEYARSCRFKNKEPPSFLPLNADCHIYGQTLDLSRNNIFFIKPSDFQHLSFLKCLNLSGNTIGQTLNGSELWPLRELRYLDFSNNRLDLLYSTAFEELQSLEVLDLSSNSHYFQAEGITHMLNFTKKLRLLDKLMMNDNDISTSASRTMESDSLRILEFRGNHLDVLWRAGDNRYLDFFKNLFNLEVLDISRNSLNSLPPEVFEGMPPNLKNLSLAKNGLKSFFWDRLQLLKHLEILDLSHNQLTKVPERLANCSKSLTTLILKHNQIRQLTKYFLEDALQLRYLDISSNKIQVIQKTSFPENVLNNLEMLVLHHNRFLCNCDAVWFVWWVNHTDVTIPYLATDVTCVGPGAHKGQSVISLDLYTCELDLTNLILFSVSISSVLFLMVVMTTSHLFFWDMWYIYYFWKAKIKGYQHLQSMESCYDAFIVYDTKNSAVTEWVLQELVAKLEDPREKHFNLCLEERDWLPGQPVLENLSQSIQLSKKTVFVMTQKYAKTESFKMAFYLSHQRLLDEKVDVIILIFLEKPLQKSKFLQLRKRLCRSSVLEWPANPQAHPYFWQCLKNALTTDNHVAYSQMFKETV
How it was run: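 Bone marrow dendritic cells from wild-type mice, left untreated or stimulated with two doses for 24 h. IL-6 in culture supernatants measured by ELISA. Mean SD of four mice per group.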

[10] = system: Dendritic cell; assay: Immunostimulatory activity against wild type C57BL/6 mouse bone marrow dendritic cells assessed as increase in IL-12p40 level at 3 to 10 uM after 24 hrs by ELISA; type: functional, cell-based
How it was run: (§3)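 Bone marrow dendritic cells from wild-type, TLR3−/−, TLR7−/− and TLR9−/− mice, left untreated or stimulated with different doses for 24 h. IL-12p40 protein in culture supernatants measured by ELISA.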

[11] = system: Dendritic cell; assay: Immunostimulatory activity against TLR3-deficient C57BL/6 mouse bone marrow dendritic cells assessed as increase in IL-12p40 level at 3 to 10 uM after 24 hrs by ELISA; type: functional, cell-based; how it was run: as §3
[12] = system: Dendritic cell; assay: Immunostimulatory activity against TLR9-deficient C57BL/6 mouse bone marrow dendritic cells assessed as increase in IL-12p40 level at 3 to 10 uM after 24 hrs by ELISA; type: functional, cell-based; how it was run: as §3
[13] = system: Dendritic cell; assay: Immunostimulatory activity against TLR7-deficient C57BL/6 mouse bone marrow dendritic cells assessed as increase in IL-12p40 level at 10 uM after 24 hrs by ELISA; type: functional, cell-based; how it was run: as §3
[14] = system: MIA PaCa-2; assay: Induction of apoptosis in multidrug-resistant human MIAPaCa2 cells assessed as increase in DNA/histone nucleosome release after 48 hrs by ELISA relative to control; type: functional
How it was run: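 MiaPaCa-2 cells treated 48 h, with untreated and gemcitabine references. Cytoplasmic DNA/histone nucleosome release detected by ELISA and compared with untreated cells. Run in triplicate.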

[15] = system: Capan-2; assay: Cytotoxicity against human Capan2 cells assessed as cell viability at 50 uM after 48 hrs by MTT assay; type: functional, cell-based; how it was run: as §1
[16] = system: PANC-1; assay: Cytotoxicity against human PANC1 cells assessed as cell viability at 50 uM after 48 hrs by MTT assay; type: functional, cell-based; how it was run: as §1
[17] = system: PC-3; assay: Cytotoxicity against human PC3 cells assessed as cell viability at 50 uM after 48 hrs by MTT assay; type: functional, cell-based; how it was run: as §1
[18] = system: HeLa; assay: Cytotoxicity against human HeLa cells assessed as cell viability at 50 uM after 48 hrs by MTT assay; type: functional, cell-based; how it was run: as §1
[19] = system: MCF7; assay: Cytotoxicity against human MCF7 cells assessed as cell viability at 50 uM after 48 hrs by MTT assay; type: functional, cell-based; how it was run: as §1
[20] = system: Capan-2; assay: Cytotoxicity against human Capan2 cells assessed as cell viability after 48 hrs by MTT assay; type: functional, cell-based; how it was run: as §2
[21] = system: PANC-1; assay: Cytotoxicity against human PANC1 cells assessed as cell viability after 48 hrs by MTT assay; type: functional, cell-based; how it was run: as §2
[22] = system: PC-3; assay: Cytotoxicity against human PC3 cells assessed as cell viability after 48 hrs by MTT assay; type: functional, cell-based; how it was run: as §2
[23] = system: HeLa; assay: Cytotoxicity against human HeLa cells assessed as cell viability after 48 hrs by MTT assay; type: functional, cell-based; how it was run: as §2

With COC(=O)c1nc(-c2cn(Cc3ccc4ccccc4c3)nn2)n(COCCOC(C)=O)n1 as the compound, how does the Activity [1] read?
Its Activity is “inactive”.

COC(=O)c1nc(-c2cn(Cc3ccc4ccc5cccc6ccc3c4c56)nn2)n([C@@H]2O[C@H](COC(C)=O)[C@@H](OC(C)=O)[C@H]2OC(C)=O)n1 was tested. Which Activity [2] did it give?
Its Activity is “inactive”.

For COC(=O)c1nc(-c2cn(Cc3ccc4ccc5cccc6ccc3c4c56)nn2)nn1COCCOC(C)=O, which Activity [1] is on record?
Its Activity is “inactive”.

NC(=O)c1nc(-c2cn(Cc3ccc4ccc5cccc6ccc3c4c56)nn2)n(COCCO)n1 was tested. Which Activity [2] did it give?
Its Activity is “Active”.

COC(=O)c1nc(Nc2ccc3ccc4cccc5ccc2c3c45)n(COCCOC(C)=O)n1 was tested. Which Activity [1] did it give?
The Activity was “inactive”.

With COC(=O)c1nc(-c2cn(-c3ccc4ccc5cccc6ccc3c4c56)nn2)n(COCCOC(C)=O)n1 as the compound, how does the Activity [1] read?
The Activity was “inactive”.

For COC(=O)c1nc(-c2cn(Cc3ccc4ccc5cccc6ccc3c4c56)nn2)n(COCCOC(C)=O)n1, which Activity [3] is on record?
The Activity was “Dose-dependent effect”.

And the IC50 ([3]; MCF7, 48 h)?
The IC50 was no more than 10 µM.

What about the Activity [4] of the same compound?
The Activity was 36.9%.

And the Activity [5]?
Its Activity is 0.41%.

And the Activity [6]?
Its Activity is 22.44%.

What about the Activity [7] of the same compound?
Its Activity is 28.48%.

What about the Activity [8] of the same compound?
Its Activity is “Active”.

And the Activity [9]?
The Activity was “Dose-dependent effect”.

And the Activity [10]?
The Activity was “Active”.

And the Activity [11]?
The Activity was “Active”.

What about the Activity [12] of the same compound?
Its Activity is “Active”.

What about the Activity [13] of the same compound?
The Activity was “inactive”.

And the “fold change (FC)” value [14]?
Its value is 15.

And the Activity [1]?
Its Activity is “Active”.

What about the Activity [15] of the same compound?
The Activity was “Active”.

And the Activity [16]?
The Activity was “Active”.

And the Activity [17]?
The Activity was “Active”.

And the Activity [18]?
The Activity was “Active”.

And the Activity [19]?
The Activity was “Active”.

What about the Activity [2] of the same compound?
Its Activity is “Dose-dependent effect”.

And the IC50 ([2]; MIA PaCa-2, 48 h)?
Its IC50 is no more than 10 µM.

What about the Activity [20] of the same compound?
The Activity was “Dose-dependent effect”.

And the IC50 ([20]; Capan-2, 48 h)?
The IC50 was no more than 10 µM.

What about the Activity [21] of the same compound?
Its Activity is “Dose-dependent effect”.

What about the IC50 ([21]; PANC-1, 48 h) of the same compound?
Its IC50 is no more than 10 µM.

And the Activity [22]?
The Activity was “Dose-dependent effect”.

And the IC50 ([22]; PC-3, 48 h)?
Its IC50 is no more than 10 µM.

And the Activity [23]?
Its Activity is “Dose-dependent effect”.

What about the IC50 [23] of the same compound?
The IC50 was no more than 10 µM.

Which Activity [1] does the source give for COC(=O)c1nc(-c2cn(Cc3ccc4cc5ccccc5cc4c3)nn2)n(COCCOC(C)=O)n1 here?
Its Activity is “inactive”.

How did the Activity [1] turn out when COC(=O)c1nc(-c2cn(Cc3ccccc3)nn2)n(COCCOC(C)=O)n1 was run?
The Activity was “inactive”.

COC(=O)c1nc(CCc2ccc3ccc4cccc5ccc2c3c45)n(COCCOC(C)=O)n1 was tested. Which Activity [1] did it give?
Its Activity is “inactive”.

Which Activity [1] does the source give for COC(=O)c1nc(C#Cc2ccc3ccc4cccc5ccc2c3c45)n(COCCOC(C)=O)n1 here?
Its Activity is “inactive”.

Which results are given for Nc1ccn([C@@H]2O[C@H](CO)[C@@H](O)C2(F)F)c(=O)n1 [GEMCITABINE]?
Activity [4]: 7.9%; Activity [5]: 0.35%; Activity [6]: 0.86%; Activity [7]: 10.47%; Activity [8]: Active; Activity [14]: Active
